Measurements from ChEMBL document CHEMBL2202986, “Guaianolide sesquiterpene lactones, a source to discover agents that selectively inhibit acute myelogenous leukemia stem and progenitor cells” (J Med Chem, 2012).
Calls of active or inactive are those of the source.

Columns and labels:
[1] = Cytotoxicity against human leukemia stem/progenitor cells assessed as cell viability at 0.5 uM after 18 hrs by annexin-V labeling-based flow cytometry; type: functional; details: read-out: Activity
Procedure, shortened: (§1)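 Primary leukemia cells from AML patient blood were treated for 18 h in serum-free IMDM, then stained with CD34-APC and CD38-PECy7 for 30 min. After washing in cold PBS, cells were labelled with Annexin-V–FITC/PI for 15 min at room temperature and read by flow cytometry. Viability of total and CD34⁺ cells was normalized to untreated controls (mean, SD).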

[2] = Antitumor activity against human leukemia stem/progenitor cells xenografted in NOD/SCID mouse assessed as survival time at 1 mg/kg, iv administered every other day total of four doses starting from 8 weeks post grafting (reference value: 43 days)
[3] = Cytotoxicity against human HL60/A cells after 18 hrs by annexin-V labeling-based flow cytometry; type: functional, cell-based
[4] = Cytotoxicity against human leukemia stem/progenitor cells assessed as viable CD34+ cells at 0.1 uM after 18 hrs by annexin-V labeling-based flow cytometry; type: functional, CD34+ cell; procedure, shortened: as §1
[5] = Reduction in colony forming units of leukemia stem/progenitor cells at 0.05 uM after 15 to 20 days; type: functional, Homo sapiens
Procedure, shortened: (§2)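 Mononuclear cells from AML patient […] were exposed to drug for 18 h in serum-free IMDM, then plated in triplicate in M3434 methylcellulose. Total colonies (CFC-Mix, CFC-GM, CFC-G, CFC-M, BFU-E) were scored by morphology after 15−20 days.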

[6] = Cytotoxicity against human leukemia stem/progenitor cells assessed as cell viability at 0.1 uM after 18 hrs by annexin-V labeling-based flow cytometry; type: functional; details: in the assay text read “leukemia cells” for “leukemia stem/progenitor cells”, read-out: Activity; procedure, shortened: as §1
[7] = test system: HL-60; assay: Cytotoxicity against human HL60 cells after 18 hrs by annexin-V labeling-based flow cytometry; type: functional, cell-based; details: HL-60, 18 h
[8] = Cytotoxicity against human leukemia stem/progenitor cells assessed as viable CD34+ cells at 0.5 uM after 18 hrs by annexin-V labeling-based flow cytometry; type: functional, CD34+ cell; procedure, shortened: as §1
[9] = Reduction in colony forming units of leukemia stem/progenitor cells at 0.1 uM after 15 to 20 days; type: functional, Homo sapiens; procedure, shortened: as §2
[10] = Cytotoxicity against human leukemia stem/progenitor cells assessed as viable CD34+ cells at 10 uM after 18 hrs by annexin-V labeling-based flow cytometry relative to control; type: functional, CD34+ cell
[11] = Total clearance in mouse at 100 mg/kg, iv; type: ADME, organism-based; parameters: dose 100 mg/kg, route intravenous; details: in vivo
Procedure, shortened: (§3)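 Male Kunming mice (20 2 g), fasted 12 h before dosing with water available, given DMAMCL as an aqueous solution iv (n = 5). Blood was drawn from the orbital veins at set times. DMAMCL and MCL in plasma were measured, and parameters were derived by a noncompartmental model.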

[12] = AUC (0 to t) in mouse at 150 mg/kg, po; type: ADME, organism-based; parameters: dose 150 mg/kg, route oral; details: plasma
Procedure, shortened: (§4)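 Male Kunming mice (20 2 g), fasted 12 h before dosing with water available, given DMAMCL as an aqueous solution po (n = 5). Blood was drawn from the orbital veins at set times. Plasma DMAMCL and MCL were followed, and parameters came from noncompartmental analysis.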

[13] = Mean retention time (0 to t) in mouse at 150 mg/kg, po; type: ADME, organism-based; parameters: dose 150 mg/kg, route oral; details: in vivo; procedure, shortened: as §4
[14] = test system: Homo sapiens; assay: Antitumor activity against human leukemia stem/progenitor cells xenografted in NOD/SCID mouse assessed as reduction of CD45+CD33+ cells in spleen compound pretreated for 18 hrs before grafting process measured after 8 weeks; type: functional, tissue-based
Procedure, shortened: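 Fresh primary AML patient cells were exposed for 18 h to saline or compound. Equal numbers of surviving cells were then injected iv into NOD/SCID mice. After 8 weeks the mice were sacrificed, and the spleen CD33⁺CD45⁺ human cells were quantified by flow cytometry, with each animal analysed individually.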

[15] = Induction of apoptosis in CD34+ leukemia stem/progenitor cells assessed as viable cells at 10 uM using annexin V/propidium iodide by flow cytometry; type: functional; details: Homo sapiens; read-out: Activity
Procedure, shortened: (§5)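 Primary AML patient cells were exposed to 10 μM compound for 18 h in IMDM, then stained with CD34-APC/CD38-PECy7. Annexin-V–FITC/PI was added and incubated for 15 min at room temperature before flow cytometry. Quadrants were defined as Q1 necrotic, Q2 late apoptotic, Q3 early apoptotic and Q4 viable.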

[16] = AUC (0 to infinity) in mouse at 100 mg/kg, iv; type: ADME, organism-based; parameters: time infinity, dose 100 mg/kg, route intravenous; details: plasma; procedure, shortened: as §3
[17] = Induction of apoptosis in CD34+ leukemia stem/progenitor cells assessed as necrotic cells at 10 uM using annexin V/propidium iodide by flow cytometry; type: functional, Homo sapiens; procedure, shortened: as §5
[18] = Reduction in colony forming units of leukemia stem/progenitor cells at 10 uM after 15 to 20 days; type: functional, Homo sapiens; procedure, shortened: as §2
[19] = Cytotoxicity against human leukemia stem/progenitor cells assessed as viable CD34+CD38- cells at 10 uM after 18 hrs by annexin-V labeling-based flow cytometry relative to control; type: functional
[20] = Volume of distribution in mouse at 100 mg/kg, iv; type: ADME, organism-based; parameters: dose 100 mg/kg, route intravenous; details: in vivo
Procedure, shortened: (§6)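 Male Kunming mice (20 2 g) were fasted 12 h with water available. An aqueous solution was dosed po (150 mg/kg) or iv (100 mg/kg), n = 5 per route. Blood was drawn from the orbital veins at set times to measure DMAMCL and released MCL. Parameters come from a noncompartmental model and are given as mean with SD.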

[21] = Cytotoxicity against human CD34+ hematopioetic stem cells at 5 uM by immunostaining method; type: cell-based
Procedure, shortened: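 Mononuclear cells were Ficoll-isolated from umbilical cord blood of a normal donor, cryopreserved, then rested in serum-free IMDM for 1 h. Cells were treated for 18 h in IMDM, stained with CD34-APC for 30 min, and labelled with Annexin-V–FITC/PI for 15 min at room temperature. Read by flow cytometry, normalized to vehicle, done in triplicate.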

[22] = Induction of apoptosis in CD34+ leukemia stem/progenitor cells assessed as early apoptotic cells at 10 uM using annexin V/propidium iodide by flow cytometry; type: functional, Homo sapiens; procedure, shortened: as §5
[23] = Mean retention time (0 to t) in mouse at 100 mg/kg, iv; type: ADME, organism-based; parameters: dose 100 mg/kg, route intravenous; details: in vivo; procedure, shortened: as §3
[24] = Cytotoxicity against human leukemia stem/progenitor cells assessed as viable CD34+ cells at 10 uM after 18 hrs by annexin-V labeling-based flow cytometry; type: functional, CD34+ cell
[25] = AUC (0 to t) in mouse at 100 mg/kg, iv; type: ADME, organism-based; parameters: dose 100 mg/kg, route intravenous; details: plasma; procedure, shortened: as §3
[26] = Total clearance in mouse at 150 mg/kg, po; type: ADME, organism-based; parameters: dose 150 mg/kg, route oral; details: in vivo; procedure, shortened: as §4
[27] = Half life in mouse at 150 mg/kg, po; type: ADME, organism-based; parameters: dose 150 mg/kg, route oral; details: in vivo; procedure, shortened: as §4
[28] = Cytotoxicity against human leukemia stem/progenitor cells assessed as viable CD34+ cells at 5 uM after 18 hrs by annexin-V labeling-based flow cytometry; type: functional, CD34+ cell; procedure, shortened: as §1
[29] = Cmax in mouse at 100 mg/kg, iv; type: ADME, organism-based; parameters: dose 100 mg/kg, route intravenous; details: in vivo; procedure, shortened: as §3
[30] = Tmax in mouse at 150 mg/kg, po; type: ADME, organism-based; parameters: dose 150 mg/kg, route oral; details: in vivo; procedure, shortened: as §4
[31] = AUC (0 to infinity) in mouse at 150 mg/kg, po; type: ADME, organism-based; parameters: dose 150 mg/kg, route oral, time infinity; details: plasma; procedure, shortened: as §4
[32] = Half life in mouse at 100 mg/kg, iv; type: ADME, organism-based; parameters: dose 100 mg/kg, route intravenous; details: in vivo; procedure, shortened: as §3
[33] = Induction of apoptosis in CD34+ leukemia stem/progenitor cells assessed as late apoptotic cells at 10 uM using annexin V/propidium iodide by flow cytometry; type: functional, Homo sapiens; procedure, shortened: as §5
[34] = test system: Mus musculus; assay: Volume of distribution in mouse at 150 mg/kg, po; type: ADME, organism-based; parameters: dose 150 mg/kg, route oral; details: in vivo; procedure, shortened: as §6
[35] = Reduction in colony forming units of leukemia stem/progenitor cells at 5 uM after 15 to 20 days; type: functional, Homo sapiens; procedure, shortened: as §2
[36] = Cmax in mouse at 150 mg/kg, po; type: ADME, organism-based; parameters: dose 150 mg/kg, route oral; details: in vivo; procedure, shortened: as §4
[37] = Mean retention time (0 to infinity) in mouse at 100 mg/kg, iv; type: ADME, organism-based; parameters: dose 100 mg/kg, route intravenous; details: in vivo; procedure, shortened: as §3
[38] = Cytotoxicity against human leukemia cells assessed as cell viability at 10 uM after 18 hrs by annexin-V labeling-based flow cytometry
[39] = Mean retention time (0 to infinity) in mouse at 150 mg/kg, po; type: ADME, organism-based; parameters: dose 150 mg/kg, route oral; details: in vivo; procedure, shortened: as §4
[40] = Cytotoxicity against human leukemia stem/progenitor cells assessed as cell viability at 5 uM after 18 hrs by annexin-V labeling-based flow cytometry; type: functional; details: in the assay text read “leukemia cells” for “leukemia stem/progenitor cells”, read-out: Activity; procedure, shortened: as §1

COc1cccc2c1C(=O)c1c(O)c3c(c(O)c1C2=O)C[C@@](O)(C(=O)CO)C[C@@H]3O[C@H]1C[C@H](N)[C@H](O)[C@H](C)O1 [DOXORUBICIN]
viability at 0.5 µM [1]: 49.1% | Survival [2]: 22 days | IC50 [3]: 6.7 µM | Activity [4]: 115% | CFU [5]: 165 | viability at 0.1 µM [6]: 37.6% | IC50 [7]: 0.05 µM | Activity [8]: 49.1% | CFU [9]: 170

C=C1C(=O)O[C@H]2[C@H]1CCC(C)=C1CC[C@@](C)(O)[C@@H]12 [MICHELIOLIDE]
fold change (FC) [10]: 3.2 | clearance [11]: 288 mL/min/kg | AUC(0-t) [12]: 6630 ng·h/mL | MRT last [13]: 7.59 h | Activity [14]: Active | viability at 10 µM [15]: 1.42% | AUC(0-inf) [16]: 5850 ng·h/mL | Activity [17]: 0.127% | CFU [18]: 0 | IC50 [3]: 6.2 µM | fold change (FC) [19]: 5.3 | Vd [20]: 533 L/kg | Activity [21]: Non-toxic | Activity [22]: 24.2% | MRT last [23]: 1.49 h | Activity [24]: 2.3% | AUC(0-t) [25]: 5490 ng·h/mL | CL/F [26]: 376 mL/min/kg | half-life [27]: 7.92 h | Activity [28]: 4.2% | Cmax [29]: 10700 ng/mL | IC50 [7]: 5.5 µM | Tmax [30]: 0.36 h | AUC(0-inf) [31]: 6720 ng·h/mL | half-life [32]: 12.7 h | Activity [33]: 69.4% | Vd [34]: 265.27 L/kg | CFU [35]: 4.5 | Cmax [36]: 2610 ng/mL | MRT inf [37]: 6.34 h | viability at 10 µM [38]: 8.4% | MRT inf [39]: 8.28 h | viability at 5 µM [40]: 11.7%
